An excerpt weighted towards active compounds, which were near 4.1% of everything screened.
MrgX1 PAM: human MrgX1 positive allosteric modulation, primary screen. 310,000 tested, 0.63% active. MrgX1-HEK293, Fluo-4 calcium flux, FDSS; hits give high values. AID 588675. B-score at 10 µM;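 active = plate-corrected calcium response at least 3 library SD above typical, normal starting fluorescence, not activating the receptor alone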;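 also: compound read alongside a low EC10 to EC30 dose of BAM8-22 agonist; peak minus trough fluorescence over baseline measured at the second addition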
MrgX1 agonist: human MrgX1 receptor agonism, primary screen. Q96LB2. MrgX1-HEK293 cells, Fluo-4 calcium fluorescence, agonist mode; hits give high values. B-score at 10 µM. AID 588627. 310,000 tested, 0.44% active;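 active = calcium response B-score plate-corrected fluorescence ratio at least 3 library SD, with starting fluorescence B-score inside 5 SD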
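Test system: HEK293 cells stably expressing human MrgX1 receptor; amount: 15,000 cells per well; doses: compound delivered in addition one of three; times: overnight plating before 1 h dye loading; detection: Fluo-4 NW calcium-flux fluorescence, kinetic read; read-out basis: B-scored fluorescence response ratio; controls: positive and negative controls per plate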
RGS4 inh: inhibitors of human RGS4; HEK293 M3R/RGS4 inducible, Fluo-4 calcium flux; hits give high values; triggered by carbachol at its EC20; B-score at 10 µM; 310,000 tested, 0.45% active;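 active = B-score, a plate-corrected calcium signal, over three deviations above library mean, with baseline fluorescence within five deviations of library mean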;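 also: RGS4 expression induced by doxycycline in cells with stable M3 receptor; B-score is computed from the integrated fluorescence ratio over baseline after carbachol; higher B-score means a larger calcium signal and so more RGS4 inhibition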
Target sequence (P49798 whole entry, looked up): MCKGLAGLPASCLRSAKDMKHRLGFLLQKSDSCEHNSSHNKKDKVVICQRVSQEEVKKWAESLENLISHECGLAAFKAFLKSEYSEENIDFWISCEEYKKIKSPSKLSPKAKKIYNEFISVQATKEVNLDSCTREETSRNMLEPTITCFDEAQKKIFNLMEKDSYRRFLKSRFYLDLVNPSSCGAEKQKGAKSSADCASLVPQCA
RGS4 act: RGS4 potentiation or activation. HEK293 M3R/inducible RGS4, carbachol calcium flux Fluo4; hits give low values. B-score at 10 µM. 310,000 tested, 0.92% active. AID 463111;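 active = B-score of the integrated calcium signal more than 4 SD below the library mean, with starting fluorescence not abnormally high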;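 also: negative B-score means reduced calcium response which marks RGS4 activation or potentiation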
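Material: Inducible-RGS4 HEK293 cells carrying M3 receptor; also added: carbachol at ECmax as muscarinic agonist stimulus; incubation: compound preincubation 20 min at room temperature before agonist; signal: Fluo4-AM (2 µM) calcium-flux fluorescence, kinetic read; measure: integrated calcium ratio converted to B score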
Kir21 inh: blocks the mouse Kir2.1 inward-rectifier potassium channel. P35561. HEK293-Kir2.1, FluxOR thallium flux fluorescence; hits give low values. B-score at 10 µM. 310,000 tested, 0.85% active. AID 1672;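 active = fluorescence ratio B-score at or below minus 3 SD of library scores, with starting-brightness B-score within 2 SD, cut at about -4.2 in these data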;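 also: channel flux triggered by added potassium and thallium sulfate stimulus; B-score of peak minus minimum fluorescence over baseline after thallium stimulus; more negative B-score means stronger Kir2.1 block with less thallium influx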
Target sequence (P35561 whole entry, looked up): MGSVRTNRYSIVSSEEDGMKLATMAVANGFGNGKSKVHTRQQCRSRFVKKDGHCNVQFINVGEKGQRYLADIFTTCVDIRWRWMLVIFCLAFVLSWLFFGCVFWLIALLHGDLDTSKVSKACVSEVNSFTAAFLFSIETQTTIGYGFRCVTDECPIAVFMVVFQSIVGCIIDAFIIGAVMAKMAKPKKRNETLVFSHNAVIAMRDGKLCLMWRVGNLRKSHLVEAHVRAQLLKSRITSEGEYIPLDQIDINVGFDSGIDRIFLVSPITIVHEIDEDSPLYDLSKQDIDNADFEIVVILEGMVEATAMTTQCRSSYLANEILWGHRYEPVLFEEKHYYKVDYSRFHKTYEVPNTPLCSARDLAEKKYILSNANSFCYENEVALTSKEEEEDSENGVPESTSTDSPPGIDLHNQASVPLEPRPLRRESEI
MrgX1 antag: blocks BAM8-22 activation of human MrgX1 receptor; MRGX1-HEK293 calcium flux, Fluo-4, BAM8-22 antagonism; hits give low values; B-score at 10 µM; 310,000 tested, 1.3% active;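 active = calcium-response B-score plate-corrected more than 3 library SD below zero, starting fluorescence within 5 deviations, no agonist response on first addition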;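 also: peak minus trough fluorescence over baseline after final BAM8-22 challenge near maximal dose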
hERG ctr: counter-screen for Kir2.1 inhibitors: effect on human hERG | AID 2236 | inhibition, % at 10 µM | 320 tested, 20% active | hERG-expressing cells, thallium flux | shares compounds with Kir21 inh;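 also: host cells are CHO cells stably expressing hERG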
KCNK9 inh: tests whether Kir2.1 inhibitors also affect human KCNK9. KCNK9-expressing cells, ion flux inhibition. 320 tested, 5% active. inhibition, % at 10 µM. shares compounds with Kir21 inh
Kir21 ephys inh: blocks mouse Kir2.1 current in automated electrophysiology. shares compounds with Kir21 inh. 320 tested, 71% active. Kir2.1 cells, automated patch-clamp current inhibition. AID 463252. inhibition, % at 25 µM
An asterisk follows results filed as active; i = inactive; . = not tested or not shown. Unless noted, no rule for the calls is given here.

SMILES | MrgX1 PAM | MrgX1 agonist | RGS4 inh | RGS4 act | Kir21 inh | MrgX1 antag | hERG ctr | KCNK9 inh | Kir21 ephys inh
CSc1ccc(CNCC(O)c2ccccc2)cc1 (stereo unspecified) | i | i | i | i | -6.18* | i | i | i | 54.1%*
Cc1ccc2nc(NCc3ccccc3)[nH]c2c1 | i | i | i | i | -10.1* | i | i | 31.0%* | 72.1%*
O=S(=O)(NCc1ccc(Cl)cc1)NCc1ccc(Cl)cc1 | i | i | i | i | 1.39 | i | . | . | .
COC(=O)C1=C(C)N=C2SCCC(=O)N2C1c1ccc(OC(=O)c2ccco2)cc1 (stereo unspecified) | . | . | i | i | -7.24* | . | i | i | i
Cc1cc(C)nc(SCCCNCc2ccc(Br)cc2)n1 | i | i | i | i | -7.1* | i | i | i | 44.5%*
Cc1cc(C(=O)NNS(=O)(=O)c2ccc(F)cc2)nn1C(C)(C)C | i | i | i | i | -0.74 | i | . | . | .
COc1ccc(CNCc2cccc3ccccc23)cc1 | i | i | i | i | . | i | i | i | .
CCn1ncc(C(=O)Nc2ccc(S(=O)(=O)N3CCCC3)cc2)c1C | i | i | i | i | -1.36 | i | . | . | .
CC1=CC(C)(C)N(C(=O)CSc2nnc(C)s2)c2ccc(C)cc21 | i | i | i | i | -7.09* | i | i | i | 8.3%*
OC(CNCCc1ccccc1)c1ccccc1 (stereo unspecified) | i | i | i | i | -9.65* | i | i | i | 49.8%*
CCn1c(COc2ccc(C)cc2)nnc1SCC(=O)C(C)(C)C | i | i | i | i | -2.74 | i | . | . | .
O=C(O)c1cnn(-c2nc(-c3ccc(Cl)c(Cl)c3)cs2)c1C(F)(F)F | i | i | i | i | 3.04 | i | i | i | i
OCCC1CN(Cc2ccon2)CCN1Cc1ccccc1 (stereo unspecified) | i | i | i | i | -0.76 | i | . | . | .
CCOc1cccc(CN2CCCC(C(=O)Nc3cccc(-n4cccn4)c3)C2)c1 (stereo unspecified) | i | i | i | i | -2.06 | i | . | . | .
O=C(O)/C=C/C(=O)N1CCN(c2cccc(Cl)c2)CC1 | i | i | i | i | 4.29 | i | i | i | i
OC1CCCN(Cc2ccc3ccc4cccc5ccc2c3c45)C1 (stereo unspecified) | i | i | i | i | -5.79* | i | 48.0%* | i | i
CC(NS(=O)(=O)c1ccc(Br)cc1)c1ccccc1 (stereo unspecified) | i | i | i | i | -6* | i | i | i | 54.5%*
CC(CCc1ccccc1)NC(=O)CC(C)c1ccccc1 (stereo unspecified) | i | i | i | i | -7.99* | i | i | i | 38.5%*
Cc1ccc(C(=O)NNC(=S)NC(=O)c2ccccc2)cc1 | i | 139* | i | i | 2.62 | i | i | i | i
O=C(NCc1ccco1)C1CCCN1C(=O)Nc1cccc(Cl)c1 (stereo unspecified) | i | i | i | i | -0.72 | i | . | . | .
C#CCNC(=O)C1=C[C@@H](c2ccc(C#C)cc2)C[C@@H](OCc2ccc(CO)cc2)O1 | i | i | i | i | -6.26* | i | i | i | 6.4%*
CCCCc1nnc(NC(=O)CSCc2cc(=O)n3ccsc3n2)s1 | i | i | i | i | -0.51 | i | . | . | .
CCn1c(COc2ccc(C)cc2)nnc1SCc1ccc(C#N)cc1 | i | i | i | i | -7.91* | i | i | i | 7.3%*
CN1CCN(CCOc2ccc(-c3ccccc3)cc2)CC1 | i | i | i | i | -0.35 | i | . | . | .
NC(=O)C1=C[C@@H](C2CCCCC2)C[C@@H](OCc2ccc(CO)cc2)O1 | i | i | i | i | -7.7* | i | i | i | 25.8%*
SMILES | MrgX1 PAM | MrgX1 agonist | RGS4 inh | RGS4 act | Kir21 inh | MrgX1 antag | hERG ctr | KCNK9 inh | Kir21 ephys inh
NC(=O)c1ccsc1NC(=O)CN1C(=O)C2CC=CCC2C1=O (stereo unspecified) | i | i | i | i | 0.21 | i | . | . | .
CCN(CC)S(=O)(=O)c1ccc(NC(=O)c2c(-c3ccccc3)noc2C)cc1 | i | i | i | i | -0.03 | i | . | . | .
CC1(C)Cc2noc(N)c2C(C)(C)N1OC(=O)c1cccs1 | i | i | i | i | 0.91 | i | . | . | .
CC(=O)OC1=C(C#N)Cn2ccc3cccc1c32 | i | i | i | i | -6.72* | i | i | i | i
CNC(=O)c1c(NC(=O)c2ccc(S(=O)(=O)N(C)c3ccccc3)cc2)sc2c1CCN(C(C)C)C2 | i | i | i | i | -4.55 | i | . | . | .
CCNC(=S)/N=C(/Nc1ccccc1)Nc1nc(C)cc(C)n1 | i | i | i | i | 2.49 | i | i | i | i
Cc1ccc(C)c(OCCCNCc2ccccc2)c1 | i | i | i | i | -9.36* | i | i | i | 74.4%*
O=c1c2ccccc2nc(SCc2cccc(F)c2)n1-c1cccc(S(=O)(=O)N2CCCC2)c1 | i | i | i | i | -0.84 | i | . | . | .
CCn1c(Sc2ccc(N)cc2Cl)nc2ccccc21 | i | i | i | i | -6.29* | i | i | i | 21.3%*
CN(C)c1ccc(Nc2nc(N)c3ccccc3n2)cc1 | i | i | i | i | -7.52* | i | i | i | 64.9%*
CNCCCCOc1ccccc1Cc1ccccc1 | i | i | i | i | -8.82* | i | i | i | 30.3%*
CCOc1cccc(CNCc2cccnc2)c1OCc1ccccc1 | i | i | i | i | -7.5* | i | i | i | 40.4%*
CCC(=O)OCc1c(C(F)(F)F)nn(C)c1Sc1ccc(F)cc1 | i | i | i | i | -8.42* | i | i | i | 30.9%*
CC(C)(C)c1[nH]nc2c1C(c1cccnc1)C(C#N)=C(N)O2 (stereo unspecified) | i | i | i | i | 0.04 | i | . | . | .

Bioassay records: PubChem, Johns Hopkins Ion Channel Center
